Molecules are shown by their SMILES. In brackets after ≈: the same amount, converted by molar mass.

A short description of series [1]: Inhibition of wild-type HIV1 3B reverse transcriptase infected in human MT2 cells assessed as protection against viral infection by MTT assay. To be noted: Human immunodeficiency virus 1, 3B. The series is classed as cell-based. The method in brief: (§1)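 Human MT-2 T cells, run in triplicate. For antiviral activity, cells were infected with the HIV-1 IIIB strain, and EC50 was taken as the dose giving 50% protection of infected cells. For cytotoxicity, CC50 was the concentration that inhibited MT-2 cell growth by 50%.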
(In general: Formazan colour is commonly taken as a measure of viable cells.)

Series [2] in a line: Cytotoxicity against human MT2 cells assessed as reduction in cell growth by MTT assay. The class given is toxicity, cell-based. Summed up:
as §1

Series [3] can be described thus: Aqueous solubility of the compound at pH 6.5 by shake-flask method. The series is classed as physicochemical.

In general, EC50 refers to the concentration at which the effect is half-maximal. Usually CC50 stands for the concentration that lowers cell viability or growth by half. As for `N#Cc1ccc2ccc(Oc3ccc(F)cc3OCCn3ccc(=O)[nH]c3=O)cc2c1`, the EC50 in series [1] was 26 nM. Moreover, the CC50 in series [2] is over 100000 nM.

On to `COCc1cc(Oc2ccccc2OCCn2ccc(=O)[nH]c2=O)c(C)c2cc(C#N)ccc12`, for which the EC50 in series [1] stood at 15 nM. Besides, the CC50 in series [2] was 16000 nM.

In the case of `N#Cc1ccc2cc(Oc3ccccc3OCCn3ccc(=O)[nH]c3=O)ccc2c1`, the 50% effective concentration (EC50) in series [1] amounted to 1300 nM. In addition, in series [2], the cytotoxic concentration (CC50) was 9000 nM.

On to `N#Cc1ccc2c(Cl)cc(Oc3ccccc3OCCn3ccc(=O)[nH]c3=O)cc2c1`, for which the EC50 in series [1] came to 14 nM. Also, in series [2], the CC50 came to 12000 nM.

As to `Cc1cc(Oc2ccccc2OCCn2ccc(=O)[nH]c2=O)c(C)c2cc(C#N)ccc12`, the EC50 in series [1] is 3.5 nM. In addition, the CC50 in series [2] is over 100000 nM.

On to `Cc1cc(Oc2ccc(F)cc2OCCn2ccc(=O)[nH]c2=O)c(F)c2cc(C#N)ccc12`, for which, in series [1], the EC50 was 58 nM. Also, the CC50 in series [2] came to 45000 nM.

Turning to `Cc1c(Oc2ccc(Cl)cc2OCCn2ccc(=O)[nH]c2=O)cc(F)c2ccc(C#N)cc12`, in series [1], the EC50 was 18 nM. In addition, the CC50 in series [2] came out at 6000 nM.

As for `Cc1cc(Oc2ccccc2OCCn2ccc(=O)[nH]c2=O)cc2cc(C#N)ccc12`, the EC50 in series [1] is 4.9 nM. Also, the 50% cytotoxic concentration (CC50) in series [2] is 6000 nM.

In the case of `N#Cc1ccc2c(F)cc(Oc3ccccc3OCCn3ccc(=O)[nH]c3=O)c(Cl)c2c1`, the EC50 in series [1] is 5 nM. Moreover, in series [2], the CC50 is over 100000 nM.

On to `CCOc1cc(Oc2ccccc2OCCn2ccc(=O)[nH]c2=O)c(C)c2cc(C#N)ccc12`, for which, in series [1], the EC50 worked out at 10 nM. In addition, the CC50 in series [2] was over 100000 nM.

On to `Cc1cc(Oc2ccc(F)cc2OCCn2ccc(=O)[nH]c2=O)c(C)c2cc(C#N)ccc12`, for which the concentration for a half-maximal effect (EC50) in series [1] was determined as 1.9 nM. The CC50 in series [2] is over 100000 nM.

Turning to `CCc1cc(Oc2ccccc2OCCn2ccc(=O)[nH]c2=O)c(C)c2cc(C#N)ccc12`, in series [1], the EC50 came out at 6 nM. Besides, the 50% cytotoxic concentration (CC50) in series [2] is 12000 nM.

Take `COc1cc(Oc2ccccc2OCCn2ccc(=O)[nH]c2=O)c(C)c2cc(C#N)ccc12`: in series [1], the 50% effective concentration (EC50) was 17 nM. Also, the CC50 in series [2] is over 100000 nM.

For the compound `Cc1c(Oc2ccc(F)cc2OCCn2ccc(=O)[nH]c2=O)cc(Cl)c2ccc(C#N)cc12`, in series [1], the half-maximal effective concentration (EC50) amounted to 3.6 nM. The CC50 in series [2] was determined as 82000 nM.

On to `CCCc1cc(Oc2ccccc2OCCn2ccc(=O)[nH]c2=O)c(C)c2cc(C#N)ccc12`, for which the 50% effective concentration (EC50) in series [1] turned out to be 21 nM. Also, in series [2], the CC50 is 15000 nM.

Turning to `N#Cc1cc2c(Oc3ccc(F)cc3OCCn3ccc(=O)[nH]c3=O)cc(F)cn2c1`, the EC50 in series [1] is 0.4 nM.

Regarding `Cc1cc2ccc(C#N)cc2c(C)c1Oc1ccccc1OCCn1ccc(=O)[nH]c1=O`, the EC50 in series [1] amounted to 160 nM. In series [2], the CC50 worked out at 5000 nM.

Take `Cc1c(Oc2ccccc2OCCn2ccc(=O)[nH]c2=O)cc(C(C)C)c2ccc(C#N)cc12`: in series [1], the EC50 came out at 16 nM. Also, the CC50 in series [2] worked out at 9000 nM.

On to `Cc1c(Oc2ccccc2OCCn2ccc(=O)[nH]c2=O)c(C)c2cc(C#N)ccc2c1C`, for which, in series [1], the EC50 is 580 nM. Further, the CC50 in series [2] is over 100000 nM.

As for `Cc1cc(Oc2ccccc2OCCn2ccc(=O)[nH]c2=O)c(Cl)c2cc(C#N)ccc12`, the EC50 in series [1] is 5 nM. The CC50 in series [2] was over 100000 nM.

Consider `N#Cc1ccc2c(F)cc(Oc3ccc(F)cc3OCCn3ccc(=O)[nH]c3=O)c(Cl)c2c1`, for which the half-maximal effective concentration (EC50) in series [1] worked out at 7 nM. The 50% cytotoxic concentration (CC50) in series [2] came out at 28000 nM.

With `Cc1c(Oc2ccccc2OCCn2ccc(=O)[nH]c2=O)cc(CC2CC2)c2ccc(C#N)cc12`, the EC50 in series [1] was determined as 18 nM. The CC50 in series [2] stood at 13000 nM.

The term solubility (thermodynamic) denotes solubility found after equilibrating the solid with the medium. For `Cc1c(Oc2ccccc2OCCn2ccc(=O)[nH]c2=O)cc(F)c2ccc(C#N)cc12`, the EC50 in series [1] worked out at 7.8 nM. The CC50 in series [2] is over 100000 nM. The thermodynamic solubility in series [3] worked out at 28.2 µg/mL (≈ 65.4 µM).

For `N#Cc1ccc2ccc(Oc3ccccc3OCCn3ccc(=O)[nH]c3=O)cc2c1`, in series [1], the half-maximal effective concentration (EC50) came to 22 nM. Besides, the CC50 in series [2] stood at 15000 nM.

In the case of `Cc1c(Oc2ccc(F)cc2OCCn2ccc(=O)[nH]c2=O)cc(F)c2ccc(C#N)cc12`, in series [1], the EC50 turned out to be 3 nM. Further, the CC50 in series [2] was over 100000 nM.

As for `Cc1c(Oc2ccccc2OCCn2ccc(=O)[nH]c2=O)cc(Cl)c2ccc(C#N)cc12`, the EC50 in series [1] was determined as 6.2 nM. Also, in series [2], the CC50 was over 100000 nM. Besides, the solubility (thermodynamic) in series [3] is 20.6 µg/mL (≈ 46 µM).

As for `N#Cc1ccc2c(Cl)cc(Oc3ccc(F)cc3OCCn3ccc(=O)[nH]c3=O)cc2c1`, the EC50 in series [1] was 24 nM. The CC50 in series [2] is over 100000 nM.

The values are drawn from ChEMBL document CHEMBL3867485, “Design, Conformation, and Crystallography of 2-Naphthyl Phenyl Ethers as Potent Anti-HIV Agents” (ACS Med Chem Lett, 2016).
